Experimental data as given in ChEMBL document CHEMBL1142796 (Bioorg Med Chem Lett, 2005).
pEC50, pKi: −log10 of the molar value.

What was measured:
[1] = molecular target: Neuronal acetylcholine receptor; alpha4/beta2 (Rattus norvegicus) (UniProt P09483+P12390); experiment: Maximal response against rat alpha4-beta2 nicotinic acetylcholine receptor; type: protein-complex assay
Summary of the method: (§1)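 Rat α4β2 expressed in Xenopus oocytes, two-electrode voltage clamp at −60 mV, perfused at 4 ml/min. Controls were 10 μM ACh applied for 8 s with 241 s washout, given as two controls, then drug, then a control. Peak current was normalized to the preceding ACh control and rescaled to the ACh maximum.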

[2] = molecular target: Neuronal acetylcholine receptor; alpha3/beta4 (Rattus norvegicus) (UniProt P04757+P12392); experiment: Maximal response against rat alpha3-beta4 nicotinic acetylcholine receptor; type: protein-complex assay
Summary of the method: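 Rat α3β4 expressed in Xenopus oocytes, two-electrode voltage clamp at −60 mV, perfused at 4 ml/min. Controls were 100 μM ACh applied for 8 s with 241 s washout, given as two controls, then drug, then a control. Peak current was normalized to the preceding ACh control and rescaled to the ACh maximum.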

[3] = molecular target: Neuronal acetylcholine receptor subunit alpha-7 (Rattus norvegicus) (UniProt Q05941); experiment: Maximal response against rat alpha-7 nicotinic acetylcholine receptor
Sequence of Neuronal acetylcholine receptor subunit alpha-7 (Rattus norvegicus) (Q05941 whole entry): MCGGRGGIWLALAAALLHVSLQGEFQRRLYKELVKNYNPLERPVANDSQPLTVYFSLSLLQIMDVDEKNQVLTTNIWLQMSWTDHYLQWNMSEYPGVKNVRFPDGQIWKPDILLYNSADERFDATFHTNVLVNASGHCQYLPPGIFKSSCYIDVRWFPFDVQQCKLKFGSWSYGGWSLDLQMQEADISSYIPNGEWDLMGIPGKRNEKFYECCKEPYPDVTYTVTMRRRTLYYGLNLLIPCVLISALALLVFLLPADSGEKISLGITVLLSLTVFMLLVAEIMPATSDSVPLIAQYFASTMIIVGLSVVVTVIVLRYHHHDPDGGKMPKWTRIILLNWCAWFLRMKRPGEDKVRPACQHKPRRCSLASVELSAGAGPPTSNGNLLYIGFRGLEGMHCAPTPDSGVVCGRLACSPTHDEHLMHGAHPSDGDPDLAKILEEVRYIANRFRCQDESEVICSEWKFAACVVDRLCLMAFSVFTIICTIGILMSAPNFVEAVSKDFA
Summary of the method: as §1, with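 “α7” for “α4β2”, “2” for “4”, “300” for “10”, “12” for “8”, “181” for “241”, “Net-charge responses were” for “Peak current was”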

[4] = molecular target: T1, Neuronal acetylcholine receptor; alpha4/beta2 (Rattus norvegicus, UniProt P09483+P12390); experiment: Inhibition of [3H]nicotine binding to alpha4-beta2 nicotinic acetylcholine receptor of rat brain membrane
T1 sequence (P09483 whole entry): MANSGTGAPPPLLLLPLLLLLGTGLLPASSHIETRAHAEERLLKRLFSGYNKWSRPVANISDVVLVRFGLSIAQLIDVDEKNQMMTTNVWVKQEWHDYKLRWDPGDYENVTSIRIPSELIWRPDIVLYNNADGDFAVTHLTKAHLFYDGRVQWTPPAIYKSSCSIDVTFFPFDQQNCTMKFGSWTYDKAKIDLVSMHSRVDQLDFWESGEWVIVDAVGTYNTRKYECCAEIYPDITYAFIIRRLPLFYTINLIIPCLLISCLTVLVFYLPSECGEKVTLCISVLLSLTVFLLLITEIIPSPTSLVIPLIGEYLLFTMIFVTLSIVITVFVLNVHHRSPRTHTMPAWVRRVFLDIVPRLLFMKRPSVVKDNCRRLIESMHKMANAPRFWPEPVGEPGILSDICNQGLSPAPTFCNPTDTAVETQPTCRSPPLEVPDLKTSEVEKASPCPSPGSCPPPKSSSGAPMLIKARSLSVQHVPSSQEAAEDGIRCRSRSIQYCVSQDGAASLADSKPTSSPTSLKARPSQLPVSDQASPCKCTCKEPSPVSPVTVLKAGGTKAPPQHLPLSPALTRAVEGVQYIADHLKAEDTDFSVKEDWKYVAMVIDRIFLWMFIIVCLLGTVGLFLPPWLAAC
T1 sequence (P12390 whole entry): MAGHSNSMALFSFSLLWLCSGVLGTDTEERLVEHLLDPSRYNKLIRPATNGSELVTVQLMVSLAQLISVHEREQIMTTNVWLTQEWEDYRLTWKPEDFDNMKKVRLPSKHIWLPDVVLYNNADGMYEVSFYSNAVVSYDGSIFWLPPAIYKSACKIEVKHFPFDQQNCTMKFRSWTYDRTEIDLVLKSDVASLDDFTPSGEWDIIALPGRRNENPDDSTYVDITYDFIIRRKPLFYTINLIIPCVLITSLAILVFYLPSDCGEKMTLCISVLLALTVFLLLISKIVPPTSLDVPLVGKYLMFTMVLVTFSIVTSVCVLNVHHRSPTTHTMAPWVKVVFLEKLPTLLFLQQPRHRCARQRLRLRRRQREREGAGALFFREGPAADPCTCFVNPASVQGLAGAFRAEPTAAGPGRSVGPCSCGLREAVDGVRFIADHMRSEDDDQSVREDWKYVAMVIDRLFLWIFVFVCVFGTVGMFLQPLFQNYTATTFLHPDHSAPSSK

[5] = molecular target: T2, Neuronal acetylcholine receptor subunit alpha-7 (Rattus norvegicus, UniProt Q05941); experiment: Effective concentration against rat alpha7 nicotinic acetylcholine receptor
T2 sequence (Q05941 whole entry): as the sequence (Q05941 whole entry) above
Summary of the method: as §1, with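 “α7” for “α4β2”, “2” for “4”, “300” for “10”, “12” for “8”, “181” for “241”, “Net-charge responses were” for “Peak current was”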

[6] = molecular target: T1, Neuronal acetylcholine receptor; alpha4/beta2; experiment: Effective concentration against rat alpha4-beta2 nicotinic acetylcholine receptor; type: protein-complex assay
Summary of the method: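 Rat α4β2 expressed in Xenopus oocytes, two-electrode voltage clamp at −60 mV, perfused at 4 ml/min. Peak current was normalized to the preceding ACh control and rescaled to the ACh maximum.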

[7] = molecular target: T2, Neuronal acetylcholine receptor subunit alpha-7; experiment: Inhibition of [3H]-MLA binding to alpha-7 nicotinic acetylcholine receptor of rat brain membrane
[8] = molecular target: Neuronal acetylcholine receptor; alpha3/beta4 (Rattus norvegicus, UniProt P04757+P12392); experiment: Effective concentration against rat alpha3-beta4 nicotinic acetylcholine receptor; type: protein-complex assay
Sequence of Neuronal acetylcholine receptor; alpha3/beta4 (P04757 whole entry, the tested form may be a part): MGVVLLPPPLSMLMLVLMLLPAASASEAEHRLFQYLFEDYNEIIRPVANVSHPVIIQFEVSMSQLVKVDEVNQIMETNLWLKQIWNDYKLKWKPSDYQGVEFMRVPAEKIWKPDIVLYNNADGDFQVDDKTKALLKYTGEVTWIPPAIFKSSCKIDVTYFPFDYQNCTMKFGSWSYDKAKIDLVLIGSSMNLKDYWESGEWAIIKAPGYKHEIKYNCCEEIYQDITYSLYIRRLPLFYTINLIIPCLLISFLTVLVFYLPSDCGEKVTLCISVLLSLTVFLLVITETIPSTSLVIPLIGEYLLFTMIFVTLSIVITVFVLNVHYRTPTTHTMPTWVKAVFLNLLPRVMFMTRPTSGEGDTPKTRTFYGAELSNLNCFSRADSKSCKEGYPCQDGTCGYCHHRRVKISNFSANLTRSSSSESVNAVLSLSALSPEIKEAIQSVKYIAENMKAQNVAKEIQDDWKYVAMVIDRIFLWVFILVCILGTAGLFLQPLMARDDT
Sequence of Neuronal acetylcholine receptor; alpha3/beta4 (P12392 whole entry, the tested form may be a part): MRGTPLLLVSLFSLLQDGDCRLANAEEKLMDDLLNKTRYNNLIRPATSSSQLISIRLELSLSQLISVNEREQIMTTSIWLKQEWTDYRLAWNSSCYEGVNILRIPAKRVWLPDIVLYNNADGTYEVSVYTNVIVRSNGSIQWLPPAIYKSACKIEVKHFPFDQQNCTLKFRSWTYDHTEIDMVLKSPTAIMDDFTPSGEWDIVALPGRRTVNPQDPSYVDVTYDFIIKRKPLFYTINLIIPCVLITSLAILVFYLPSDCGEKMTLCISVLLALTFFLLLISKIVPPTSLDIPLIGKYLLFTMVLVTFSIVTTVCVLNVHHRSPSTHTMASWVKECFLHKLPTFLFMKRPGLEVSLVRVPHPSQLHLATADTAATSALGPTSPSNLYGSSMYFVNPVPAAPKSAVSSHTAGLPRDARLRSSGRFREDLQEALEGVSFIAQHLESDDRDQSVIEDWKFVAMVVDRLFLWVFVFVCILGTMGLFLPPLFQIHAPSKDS
Summary of the method: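 Rat α3β4 expressed in Xenopus oocytes, two-electrode voltage clamp at −60 mV, perfused at 4 ml/min. Peak current was normalized to the preceding ACh control and rescaled to the ACh maximum.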

[9] = molecular target: T2, Neuronal acetylcholine receptor subunit alpha-7; experiment: Effective concentration against rat alpha-7 nicotinic acetylcholine receptor
Summary of the method: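 Rat α7 expressed in Xenopus oocytes, two-electrode voltage clamp at −60 mV, perfused at 2 ml/min. Net-charge responses were normalized to the preceding ACh control and rescaled to the ACh maximum.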

[10] = molecular target: T2, Neuronal acetylcholine receptor subunit alpha-7; experiment: Inhibition of [3H]MLA binding to rat alpha7 nicotinic acetylcholine receptor

Compound | Imax [1] | Imax [2] | Imax [3] | pKi [4] | pEC50 [5] | pEC50 [6] | pKi [7] | pEC50 [8] | pEC50 [9] | pKi [10]
CN1CCC[C@H]1c1cccnc1 | 0.17 | 0.69 | 0.6 |  |  |  |  |  |  | 
CN1CC[C@@H]2CCc3ccncc3[C@@H]21 |  |  | 0.11 | 6.40 | 4.36 |  |  |  |  | 
CN1CCC[C@H]1c1ccc[n+]([BH2-]C#N)c1 | 0.05 | 0.06 | 0.15 | 7.39 |  | 3.82 | 4.82 | 4.55 | 4.68 | 
CN1CC[C@H]2CCc3ncccc3[C@H]21 |  |  |  | 4.91 |  |  |  |  |  | 
CN1CC[C@@H]2CCc3cc[n+]([BH2-]C#N)cc3[C@@H]21 |  |  | 0.26 | 6.22 |  |  |  |  | 4.70 | 5.62
